# Measured values reported in ChEMBL document CHEMBL1153140, “Piperidyl amides as novel, potent and orally active mGlu5 receptor antagonists with anxiolytic-like activity” (Bioorg Med Chem Lett, 2010).
# Active and inactive are the calls of the source. The calls are words filed in the database; no cut-off is given here.
# Experiments:
# [1] = target: T1, Metabotropic glutamate receptor 5 (Homo sapiens, UniProt P41594); experiment: Antagonist activity at human mGluR5 assessed as inhibition of glutamate-induced elevation of intracellular calcium concentration; format: functional, cell-based
# T1 sequence (P41594 whole entry): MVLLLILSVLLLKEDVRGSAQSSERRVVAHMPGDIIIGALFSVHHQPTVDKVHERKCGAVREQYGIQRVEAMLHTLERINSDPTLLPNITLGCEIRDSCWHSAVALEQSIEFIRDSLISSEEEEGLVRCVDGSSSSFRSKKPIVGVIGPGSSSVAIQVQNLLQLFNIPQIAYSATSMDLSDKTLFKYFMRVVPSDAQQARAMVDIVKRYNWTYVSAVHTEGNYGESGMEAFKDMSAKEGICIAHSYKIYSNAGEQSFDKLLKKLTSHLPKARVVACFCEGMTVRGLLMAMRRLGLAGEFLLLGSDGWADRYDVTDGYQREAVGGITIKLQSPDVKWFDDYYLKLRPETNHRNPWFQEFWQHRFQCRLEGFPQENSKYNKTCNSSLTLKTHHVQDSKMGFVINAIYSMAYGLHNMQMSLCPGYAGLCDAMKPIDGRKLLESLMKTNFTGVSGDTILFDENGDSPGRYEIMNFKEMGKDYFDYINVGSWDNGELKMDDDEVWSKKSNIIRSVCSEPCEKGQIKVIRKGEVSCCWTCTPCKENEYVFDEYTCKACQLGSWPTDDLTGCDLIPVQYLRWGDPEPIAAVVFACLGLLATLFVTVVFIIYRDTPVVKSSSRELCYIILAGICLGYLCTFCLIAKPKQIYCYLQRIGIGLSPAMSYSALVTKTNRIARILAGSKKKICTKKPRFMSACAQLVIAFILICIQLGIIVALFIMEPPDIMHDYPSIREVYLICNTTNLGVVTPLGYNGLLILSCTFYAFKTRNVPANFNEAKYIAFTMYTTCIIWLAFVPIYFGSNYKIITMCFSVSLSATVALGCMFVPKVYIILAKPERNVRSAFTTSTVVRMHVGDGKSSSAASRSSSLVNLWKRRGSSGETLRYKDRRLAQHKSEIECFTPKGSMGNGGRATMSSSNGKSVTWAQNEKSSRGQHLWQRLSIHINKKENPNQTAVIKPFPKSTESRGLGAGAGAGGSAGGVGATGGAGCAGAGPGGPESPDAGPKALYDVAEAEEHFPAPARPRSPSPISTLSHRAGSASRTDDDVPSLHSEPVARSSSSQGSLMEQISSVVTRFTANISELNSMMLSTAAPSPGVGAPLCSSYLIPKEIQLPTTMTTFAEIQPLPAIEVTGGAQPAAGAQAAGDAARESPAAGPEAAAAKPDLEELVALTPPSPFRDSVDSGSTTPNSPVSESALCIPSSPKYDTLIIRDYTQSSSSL
# [2] = Intrinsic clearance in human liver microsomes; format: ADME, Microsome
# [3] = Intrinsic clearance in rat liver microsomes; format: ADME, Microsome
# [4] = Aqueous solubility at pH 6.8; format: physicochemical
# In short: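 Solubility measured at pH 6.8 by a dissolution template potentiometric titration approach, expressed in mg/L.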
# [5] = target: T1, Metabotropic glutamate receptor 5; experiment: Antagonist activity at human mGluR5 assessed as inhibition of quisqualate-induced intracellular inositol phosphate accumulation; format: functional, cell-based
# Brain = experiment: Drug level in rat brain at 2 mg/kg; format: ADME, organism-based; set-up: dose 2 mg/kg; conditions: in vivo
# In short: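 In a fear-potentiated startle run at 0.08–30 mg/kg po, rats were sacrificed immediately after testing. Brains were removed and drug concentration measured by HPLC, reported as mean ± SEM per dose group.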
# [6] = Second elimination Half life in Sprague-Dawley rat at 10 umol/kg, iv; format: ADME, organism-based; conditions: in vivo, read-out: beta t1/2 (converted)
# In short: (§1)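 Single iv bolus of 10 µmol/kg in Sprague-Dawley rats, n = 3 per group. Plasma concentration-time profile analysed for AUC, clearance, first and second elimination half-lives, MRT and Vss. Brain/plasma AUC ratio also determined.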
# [7] = target: Metabotropic glutamate receptor 1 (Homo sapiens, UniProt Q13255); experiment: Inhibition of human mGluR1
# Metabotropic glutamate receptor 1, sequence (Q13255 whole entry): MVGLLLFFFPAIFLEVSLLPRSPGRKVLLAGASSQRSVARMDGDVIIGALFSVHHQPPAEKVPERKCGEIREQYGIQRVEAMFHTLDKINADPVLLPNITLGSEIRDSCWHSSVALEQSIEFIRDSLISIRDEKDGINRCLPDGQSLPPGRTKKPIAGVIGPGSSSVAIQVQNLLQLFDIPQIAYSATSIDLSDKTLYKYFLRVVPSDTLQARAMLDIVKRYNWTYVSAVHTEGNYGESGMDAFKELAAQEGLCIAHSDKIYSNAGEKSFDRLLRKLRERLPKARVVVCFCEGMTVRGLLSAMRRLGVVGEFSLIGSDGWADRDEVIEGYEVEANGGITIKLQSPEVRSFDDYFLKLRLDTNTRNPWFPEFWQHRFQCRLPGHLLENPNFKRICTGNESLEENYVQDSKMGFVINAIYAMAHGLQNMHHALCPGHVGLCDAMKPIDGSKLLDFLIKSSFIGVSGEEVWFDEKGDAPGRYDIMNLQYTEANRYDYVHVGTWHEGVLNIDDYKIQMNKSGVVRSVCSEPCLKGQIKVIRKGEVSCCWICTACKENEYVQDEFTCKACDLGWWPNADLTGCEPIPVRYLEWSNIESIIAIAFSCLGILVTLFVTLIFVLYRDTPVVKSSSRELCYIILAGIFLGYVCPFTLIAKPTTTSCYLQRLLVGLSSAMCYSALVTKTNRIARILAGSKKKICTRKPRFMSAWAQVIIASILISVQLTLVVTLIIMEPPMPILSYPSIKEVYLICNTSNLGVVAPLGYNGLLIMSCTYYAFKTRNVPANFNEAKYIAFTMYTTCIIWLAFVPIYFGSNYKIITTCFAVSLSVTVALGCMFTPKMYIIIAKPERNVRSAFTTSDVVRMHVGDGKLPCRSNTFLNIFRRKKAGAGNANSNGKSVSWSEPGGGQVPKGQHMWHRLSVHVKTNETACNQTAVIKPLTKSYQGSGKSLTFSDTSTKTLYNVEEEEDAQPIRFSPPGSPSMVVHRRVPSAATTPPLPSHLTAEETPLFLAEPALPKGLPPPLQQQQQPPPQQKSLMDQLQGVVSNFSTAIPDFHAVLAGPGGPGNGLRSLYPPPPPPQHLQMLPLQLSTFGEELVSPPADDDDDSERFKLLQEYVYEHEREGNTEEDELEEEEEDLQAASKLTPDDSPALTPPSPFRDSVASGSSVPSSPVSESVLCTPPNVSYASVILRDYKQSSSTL
# [8] = AUC in Sprague-Dawley rat at 10 umol/kg, iv; format: ADME, organism-based; conditions: plasma; in short: as §1
# [9] = Ratio of drug level in brain to plasma in Sprague-Dawley rat at 10 umol/kg, iv; format: ADME
# In short: (§2)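 Single-dose pharmacokinetic study in Sprague-Dawley rats, n = 3 per group, given one oral or one iv bolus dose. Drug concentrations were followed over time in plasma and brain. The ratio is the brain AUC divided by the plasma AUC.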
# Rattus norvegicus [10] = organism: Rattus norvegicus; experiment: Anxiolytic-like activity in rat assessed as reduction in electric foot shock-induced fear-potentiation startle; format: functional, organism-based
# In short: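 Rats fear-conditioned by 20 pairings of light (5 s) with footshock (0.5 mA, 0.5 s) on two successive days. On day 3, oral dosing (3–30 mg/kg, n = 10/group). 1 h later, startle to a noise burst measured with and without light, 12 presentations each; FPS taken as the difference. Multifactorial ANOVA with Dunnett post-hoc.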
# [11] = Oral bioavailability in Sprague-Dawley rat at 30 umol/kg; format: ADME, organism-based; conditions: in vivo
# In short: (§3)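 Sprague-Dawley rats (n = 3/group) dosed orally once at 30 µmol/kg. Plasma Cmax, Tmax and AUC determined.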
# [12] = Mean retention time in Sprague-Dawley rat at 10 umol/kg, iv; format: ADME, organism-based; conditions: in vivo; in short: as §1
# [13] = Displacement of radioligand from glutamate binding site of kinate receptor in rat brain membrane; format: cell membranes
# In short: (§4)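 Radioligand displacement in rat brain membranes: AMPA (glutamate site), kainate (glutamate site) and NMDA (glutamate and glycine sites).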
# Rattus norvegicus [14] = experiment: Anxiolytic-like activity in water-deprived rat assessed as increase in electrical shock-stimulated lick at 10 to 30 mg/kg, po administered 1 hr before test by Vogel conflict test; format: functional, organism-based
# Mus musculus = experiment: Anxiolytic-like activity in mouse assessed as reduction of stress-induced hyperthermia at 3 to 10 mg/kg, po; format: functional, organism-based
# [15] = target: Metabotropic glutamate receptor 5 (Rattus norvegicus, UniProt P31424); experiment: Displacement of [3H]ABP688 from mGluR5 in rat brain cortex; format: tissue-based
# Metabotropic glutamate receptor 5 (Rattus norvegicus, UniProt P31424), sequence (P31424 whole entry): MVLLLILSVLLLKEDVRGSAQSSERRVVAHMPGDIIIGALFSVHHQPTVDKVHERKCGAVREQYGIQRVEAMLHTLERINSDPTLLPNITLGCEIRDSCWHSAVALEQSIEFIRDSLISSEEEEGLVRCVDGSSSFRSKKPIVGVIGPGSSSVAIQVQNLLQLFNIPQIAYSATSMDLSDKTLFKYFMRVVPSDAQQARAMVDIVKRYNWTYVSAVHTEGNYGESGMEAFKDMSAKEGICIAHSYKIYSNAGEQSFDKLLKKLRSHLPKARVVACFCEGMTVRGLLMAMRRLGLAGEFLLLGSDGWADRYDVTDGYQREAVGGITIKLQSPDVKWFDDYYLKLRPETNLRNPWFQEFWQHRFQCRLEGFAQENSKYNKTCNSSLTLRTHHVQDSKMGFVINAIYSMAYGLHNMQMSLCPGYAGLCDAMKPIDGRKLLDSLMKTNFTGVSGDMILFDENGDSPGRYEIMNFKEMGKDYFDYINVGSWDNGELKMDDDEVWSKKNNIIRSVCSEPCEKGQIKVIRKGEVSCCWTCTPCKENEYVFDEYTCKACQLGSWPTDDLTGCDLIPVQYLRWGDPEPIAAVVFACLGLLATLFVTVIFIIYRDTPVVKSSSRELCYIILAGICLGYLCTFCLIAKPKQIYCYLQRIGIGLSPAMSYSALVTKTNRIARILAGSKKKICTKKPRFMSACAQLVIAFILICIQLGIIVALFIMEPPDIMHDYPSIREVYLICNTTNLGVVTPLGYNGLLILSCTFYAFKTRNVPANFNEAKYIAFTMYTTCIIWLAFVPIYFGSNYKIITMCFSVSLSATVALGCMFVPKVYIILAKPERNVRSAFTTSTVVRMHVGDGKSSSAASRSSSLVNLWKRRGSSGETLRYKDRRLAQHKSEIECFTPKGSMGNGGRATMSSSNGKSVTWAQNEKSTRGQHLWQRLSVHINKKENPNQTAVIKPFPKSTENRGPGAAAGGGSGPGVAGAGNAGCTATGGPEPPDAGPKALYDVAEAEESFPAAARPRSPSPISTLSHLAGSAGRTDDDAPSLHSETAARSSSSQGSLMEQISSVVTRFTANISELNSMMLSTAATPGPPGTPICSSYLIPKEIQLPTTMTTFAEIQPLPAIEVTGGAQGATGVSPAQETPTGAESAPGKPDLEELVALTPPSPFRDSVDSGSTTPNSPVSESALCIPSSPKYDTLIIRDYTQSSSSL
# [16] = target: Metabotropic glutamate receptor 7 (Homo sapiens, UniProt Q14831); experiment: Inhibition of human mGluR7
# Metabotropic glutamate receptor 7, sequence (Q14831 whole entry): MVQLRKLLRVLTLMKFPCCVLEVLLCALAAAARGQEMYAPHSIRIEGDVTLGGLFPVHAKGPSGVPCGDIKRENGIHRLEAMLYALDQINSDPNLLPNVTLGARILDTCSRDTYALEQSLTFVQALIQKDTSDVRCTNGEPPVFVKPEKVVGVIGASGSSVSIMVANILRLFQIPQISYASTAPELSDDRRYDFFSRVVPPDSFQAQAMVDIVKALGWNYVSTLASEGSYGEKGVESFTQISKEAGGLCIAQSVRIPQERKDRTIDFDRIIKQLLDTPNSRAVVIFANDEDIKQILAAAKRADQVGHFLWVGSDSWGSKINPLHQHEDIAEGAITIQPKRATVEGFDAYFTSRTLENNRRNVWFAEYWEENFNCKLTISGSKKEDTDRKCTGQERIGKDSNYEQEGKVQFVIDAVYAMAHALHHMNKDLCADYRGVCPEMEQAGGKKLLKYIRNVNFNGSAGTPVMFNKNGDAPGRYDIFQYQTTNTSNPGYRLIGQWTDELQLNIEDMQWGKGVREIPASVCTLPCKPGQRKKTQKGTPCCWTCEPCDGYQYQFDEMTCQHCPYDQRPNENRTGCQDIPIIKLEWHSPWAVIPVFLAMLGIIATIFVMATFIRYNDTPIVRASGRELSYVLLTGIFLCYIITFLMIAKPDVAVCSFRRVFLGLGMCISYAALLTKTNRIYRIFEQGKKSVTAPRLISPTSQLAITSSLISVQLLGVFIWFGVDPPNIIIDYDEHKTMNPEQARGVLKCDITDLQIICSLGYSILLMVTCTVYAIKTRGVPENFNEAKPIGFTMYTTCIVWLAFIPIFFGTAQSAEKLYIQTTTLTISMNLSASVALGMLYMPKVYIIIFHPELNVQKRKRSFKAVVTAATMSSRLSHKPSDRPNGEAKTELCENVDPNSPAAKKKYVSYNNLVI
# [17] = Cmax in Sprague-Dawley rat at 30 umol/kg, po; format: ADME, organism-based; set-up: dose 30 umol/kg, route oral; conditions: in vivo; in short: as §3
# Glutamate NMDA receptor = experiment: Displacement of radioligand from glutamate and glycine binding site of NMDA receptor in rat brain membrane; format: cell membranes; in short: as §4
# [18] = Tmax in Sprague-Dawley rat at 30 umol/kg, po; format: ADME, organism-based; conditions: in vivo; in short: as §3
# [19] = Ratio of drug level in brain to plasma in Sprague-Dawley rat at 30 umol/kg, po; format: ADME; in short: as §2
# [20] = target: Metabotropic glutamate receptor 2 (Homo sapiens, UniProt Q14416); experiment: Inhibition of human mGluR2
# [21] = Displacement of radioligand from glutamate binding site of AMPA receptor in rat brain membrane; format: cell membranes; in short: as §4
# [22] = First elimination Half life in Sprague-Dawley rat at 10 umol/kg, iv; format: ADME, organism-based; conditions: in vivo, read-out: beta t1/2 (converted); in short: as §1
# [23] = AUC in Sprague-Dawley rat at 30 umol/kg, po; format: ADME, organism-based; conditions: plasma; in short: as §3
# [24] = Clearance in Sprague-Dawley rat at 10 umol/kg, iv; format: ADME, organism-based; conditions: in vivo; in short: as §1
# [25] = Volume of distribution at steady state in Sprague-Dawley rat at 10 umol/kg, iv; format: ADME, organism-based; conditions: in vivo, read-out: Vdss; in short: as §1
# Rattus norvegicus [26] = experiment: Anxiolytic-like activity in water-deprived rat assessed as increase in electrical shock-stimulated lick at 3 mg/kg, po administered 1 hr before test by Vogel conflict test; format: functional, organism-based; set-up: dose 3 mg/kg
# [27] = target: T1, Metabotropic glutamate receptor 5; experiment: Displacement of [3H]ABP688 from human recombinant mGluR5 expressed in CHO cells; format: cell-based
structure (smiles),measurement,setting,value
CC1CCCN(C(=O)c2cnc(Nc3ccc(Cl)cc3)c(Cl)c2)C1 (configuration not stated),IC50,[1],95 nM
O=C(c1ccc(Nc2ccc(F)cc2)nc1)N1CCCCC1,IC50,[1],2300 nM
CC1CCCN(C(=O)c2ccc(Nc3ccc(Cl)cc3)nn2)C1 (configuration not stated),IC50,[1],720 nM
CCC1CCCN(C(=O)c2cnc(Nc3ccc(C)nc3)c(Cl)c2)C1 (racemic),microsomal CLint,[2],171 µL/min/mg
same,microsomal CLint,[3],417 µL/min/mg
same,solubility,[4],15 µg/mL
CC1CCCN(C(=O)c2ccc(Oc3ccc(Cl)cc3)nc2)C1 (configuration not stated),IC50,[1],> 10000 nM
O=C(c1ccc(Nc2ccc(Cl)cc2)nc1)N1CCCCCC1,IC50,[1],250 nM
Cc1ccc(Nc2ncc(C(=O)N3CCCC(C)C3)cc2Cl)cn1 (racemic),microsomal CLint,[2],60 µL/min/mg
same,microsomal CLint,[3],38 µL/min/mg
O=C(c1ccc(NC2CCCCC2)nc1)N1CCCCC1,IC50,[1],> 10000 nM
O=C(c1ccc(Nc2ccccc2Cl)nc1)N1CCCCC1,IC50,[1],> 10000 nM
CCCC1CCCCN1C(=O)c1cnc(Nc2ccc(C)nc2)c(Cl)c1 (racemic),IC50,[1],90 nM
same,IC50,[5],16 nM
same,microsomal CLint,[2],224 µL/min/mg
same,microsomal CLint,[3],885 µL/min/mg
same,solubility,[4],< 3 µg/mL
CCN(CC)C(=O)c1ccc(Nc2ccc(Cl)cc2)nc1,IC50,[1],460 nM
O=C(c1ccc(Nc2ccc(Cl)cc2)nc1)N1CCCCC1,IC50,[1],310 nM
Cc1ccc(Nc2ncc(C(=O)N3CCCC[C@H]3C)cc2Cl)cn1,IC50,[1],240 nM
same,IC50,[5],430 nM
same,microsomal CLint,[2],44 µL/min/mg
same,microsomal CLint,[3],73 µL/min/mg
same,solubility,[4],216 µg/mL
CCC1CCCCN1C(=O)c1cnc(Nc2ccc(C)nc2)c(Cl)c1 (racemic),IC50,[1],110 nM
same,IC50,[5],90 nM
same,microsomal CLint,[2],138 µL/min/mg
same,microsomal CLint,[3],220 µL/min/mg
same,solubility,[4],122 µg/mL
O=C(c1ccc(Nc2ccc(Cl)cc2)nc1)N1CCCCCCC1,IC50,[1],2300 nM
CC[C@@H]1CCCN(C(=O)c2cnc(Nc3ccc(C)nc3)c(Cl)c2)C1,microsomal CLint,[2],322 µL/min/mg
same,microsomal CLint,[3],643 µL/min/mg
same,solubility,[4],95 µg/mL
O=C(c1ccc(Nc2cccc(Cl)c2)nc1)N1CCCCC1,IC50,[1],> 10000 nM
COc1ccc(Nc2ccc(C(=O)N3CCCCC3)cn2)cc1,IC50,[1],1800 nM
CC[C@@H]1CCCCN1C(=O)c1cnc(Nc2ccc(C)nc2)c(Cl)c1,Drug uptake,Brain,127 pmol/g
same,half-life,[6],54 min
same,IC50,[7],> 10000 nM
same,AUC,[8],4.48 µM·h
same,Kp,[9],1.36
same,IC50,[1],32 nM
same,IC50,[5],36 nM
same,Activity,Rattus norvegicus [10],Dose-dependent effect
same,bioavailability,[11],54%
same,MRT,[12],54 min
same,IC50,[13],> 10000 nM
same,microsomal CLint,[2],89 µL/min/mg
same,Activity,Rattus norvegicus [14],Active
same,Activity,Mus musculus,Active
same,Ki,[15],30 nM
same,IC50,[16],> 10000 nM
same,Cmax,[17],1230 nM
same,microsomal CLint,[3],87 µL/min/mg
same,IC50,Glutamate NMDA receptor,> 10000 nM
same,solubility,[4],58 µg/mL
same,Tmax,[18],15 min
same,Kp,[19],1.3
same,IC50,[20],> 10000 nM
same,IC50,[21],> 10000 nM
same,half-life,[22],18 min
same,AUC,[23],7.23 µM·h
same,clearance,[24],37.2 mL/min/kg
same,Vd,[25],2 L/kg
same,Activity,Rattus norvegicus [26],inactive
same,Ki,[27],38 nM
Cc1ccc(Nc2ccc(C(=O)N3CCCCC3)cn2)cc1,IC50,[1],2300 nM
CC1CCCN(C(=O)c2cc(Nc3ccc(Cl)cc3)[nH]n2)C1 (configuration not stated),IC50,[1],> 10000 nM
O=C(NC1CCCCC1)c1ccc(Nc2ccc(Cl)cc2)nc1,IC50,[1],> 10000 nM
CC1CCCCN1C(=O)c1ccc(Nc2ccc(Cl)cc2)nc1 (racemic),IC50,[1],430 nM
Cc1ccc(Nc2ncc(C(=O)N3CCCC[C@@H]3C)cc2Cl)cn1,IC50,[1],1400 nM
same,microsomal CLint,[2],39 µL/min/mg
same,microsomal CLint,[3],68 µL/min/mg
same,solubility,[4],499 µg/mL
CC1CCN(C(=O)c2ccc(Nc3ccc(Cl)cc3)nc2)CC1,IC50,[1],2300 nM
O=C(c1ccc(Nc2ccc(Cl)c(Cl)c2)nc1)N1CCCCC1,IC50,[1],> 10000 nM
O=C(c1cnc(Nc2ccc(Cl)cc2)cn1)N1CCCCC1,IC50,[1],> 10000 nM
O=C(c1ccc(Nc2ccccc2)nc1)N1CCCCC1,IC50,[1],10000 nM
CC[C@H]1CCCN(C(=O)c2cnc(Nc3ccc(C)nc3)c(Cl)c2)C1,microsomal CLint,[2],174 µL/min/mg
same,microsomal CLint,[3],687 µL/min/mg
same,solubility,[4],< 3 µg/mL
Cc1ccc(Nc2ccc(C(=O)N3CCCCC3)cn2)cn1,IC50,[1],420 nM
CC[C@H]1CCCCN1C(=O)c1cnc(Nc2ccc(C)nc2)c(Cl)c1,IC50,[1],390 nM
same,IC50,[5],360 nM
same,microsomal CLint,[2],216 µL/min/mg
same,microsomal CLint,[3],190 µL/min/mg
same,solubility,[4],56 µg/mL
O=C(c1ccc(Nc2ccc(Cl)cc2)nc1)N1CCCC1,IC50,[1],5400 nM
Cc1ccc(Nc2ncc(C(=O)N3CCCCC3)cc2Cl)cn1,microsomal CLint,[2],33 µL/min/mg
same,microsomal CLint,[3],48 µL/min/mg
same,solubility,[4],150 µg/mL
CC1CCCN(C(=O)c2ccc(Nc3ccc(Cl)cc3)nc2)C1 (racemic),IC50,[1],530 nM
O=C(c1ccc(Nc2ccc(Cl)cn2)nc1)N1CCCCC1,IC50,[1],10000 nM
CN(c1ccc(Cl)cc1)c1ccc(C(=O)N2CCCCC2)cn1,IC50,[1],> 10000 nM
COc1cc(C(=O)N2CCCCC2)cnc1Nc1ccc(Cl)cc1,IC50,[1],2100 nM
CC1CCCN(C(=O)c2ccc(Nc3ccc(Cl)cc3)cc2)C1 (configuration not stated),IC50,[1],1600 nM
CCCCC1CCCCN1C(=O)c1cnc(Nc2ccc(C)nc2)c(Cl)c1 (racemic),IC50,[1],136 nM
same,IC50,[5],5 nM
same,microsomal CLint,[2],227 µL/min/mg
same,microsomal CLint,[3],637 µL/min/mg
same,solubility,[4],< 3 µg/mL
CC1CCCN(C(=O)c2cnc(Nc3ccc(Cl)cc3)nc2)C1 (configuration not stated),IC50,[1],980 nM
Cc1cccc(Nc2ccc(C(=O)N3CCCCC3)cn2)n1,IC50,[1],> 10000 nM
